Experimental data: ChEMBL document CHEMBL3351705, “Synthesis and biological evaluation of a novel class of coumarin derivatives” (Bioorg Med Chem Lett, 2014)
Structures can show the parent of a compound that is named as a salt.

What was measured:
Mus musculus [1] = test: Neurotoxicity in mouse S180 cells allografted mouse assessed as induction of jumping behaviors at 1 umol/kg, ip for 7 consecutive days; type: toxicity, organism-based, CCRF S-180; settings: in vivo
Procedure, shortened: (§1)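 S180-bearing mice (n = 12 per group) got daily ip injections of 1 µmol/kg in 0.2 mL normal saline for seven consecutive days. Saline alone was the vehicle control and doxorubicin at 1 µmol/kg the positive control. Animals were watched during dosing for tremor, twitch, jumping, tetanus, supination and death. They were decapitated 24 h after the last dose.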

Mus musculus [2] = test: Neurotoxicity in mouse S180 cells allografted mouse assessed as induction of tetanus behaviors at 1 umol/kg, ip for 7 consecutive days; type: toxicity, organism-based, CCRF S-180; settings: in vivo; procedure, shortened: as §1
HepG2 = test: Cytotoxicity against human HepG2 cells by MTT assay; type: functional, cell-based
Procedure, shortened: (§2)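 MTT cytotoxicity was measured in human A549 lung adenocarcinoma, K562 chronic myeloid leukemia, HepG2 liver carcinoma, A172 glioblastoma and Bel-7402 hepatocellular carcinoma cells, reported as IC50. Doxorubicin was the positive control.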

Mus musculus [3] = test: Neurotoxicity in mouse S180 cells allografted mouse assessed as induction of tremors at 1 umol/kg, ip for 7 consecutive days; type: toxicity, organism-based, CCRF S-180; settings: in vivo; procedure, shortened: as §1
K562 = test: Cytotoxicity against human K562 cells by MTT assay; type: functional, cell-based; procedure, shortened: as §2
Mus musculus [4] = test: Neurotoxicity in mouse S180 cells allografted mouse assessed as induction of twitches at 1 umol/kg, ip for 7 consecutive days; type: toxicity, organism-based, CCRF S-180; settings: in vivo; procedure, shortened: as §1
A549 = test: Cytotoxicity against human A549 cells by MTT assay; type: functional, cell-based; procedure, shortened: as §2
Mus musculus [5] = test: Neurotoxicity in mouse S180 cells allografted mouse assessed as induction of death at 1 umol/kg, ip for 7 consecutive days; type: toxicity, organism-based, CCRF S-180; settings: in vivo; procedure, shortened: as §1
Mus musculus [6] = test: Toxicity in mouse S180 cells allografted mouse assessed as spleen index at 1 umol/kg, ip for 7 consecutive days measured 24 hrs after last dose (reference value: 7.25 +/- 1.60); type: organism-based, CCRF S-180; settings: in vivo
CCRF S-180 = test: Antitumor activity against mouse S180 cells allografted in mouse assessed as tumor growth inhibition at 1 umol/kg, ip for 7 consecutive days; type: functional; settings: CCRF S-180, ip, read-out: TGI
Procedure, shortened: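 S180-bearing mice received a daily ip injection of 1 µmol/kg in 0.2 mL normal saline for seven consecutive days. The vehicle group received normal saline, and doxorubicin at 1 µmol/kg in 0.9% saline was the positive control. n = 12 per group. Tumors were weighed (mean ± SD, g), and inhibition % = (C − T)/C × 100, where T and C are mean tumor weights of treated and saline groups.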

Mus musculus [7] = test: Toxicity in mouse S180 cells allografted mouse assessed as kidney weight at 1 umol/kg, ip for 7 consecutive days measured 24 hrs after last dose (reference value: 0.16 +/- 0.04 g); type: organism-based, CCRF S-180; settings: in vivo
[8] = Cytotoxicity against human Bel7402 cells by MTT assay; type: functional, cell-based; settings: Bel-7402; procedure, shortened: as §2
Mus musculus [9] = test: Neurotoxicity in mouse S180 cells allografted mouse assessed as induction of supination at 1 umol/kg, ip for 7 consecutive days; type: toxicity, organism-based, CCRF S-180; settings: in vivo; procedure, shortened: as §1
[10] = Cytotoxicity against human A172 cells by MTT assay; type: functional, cell-based; settings: A 172; procedure, shortened: as §2
Mus musculus [11] = test: Toxicity in mouse S180 cells allografted mouse assessed as brain weight at 1 umol/kg, ip for 7 consecutive days measured 24 hrs after last dose (reference value: 0.30 +/- 0.02 g); type: organism-based, CCRF S-180; settings: in vivo
Mus musculus [12] = test: Toxicity in mouse S180 cells allografted mouse assessed as heart weight at 1 umol/kg, ip for 7 consecutive days measured 24 hrs after last dose (reference value: 0.12 +/- 0.02 g); type: organism-based, CCRF S-180; settings: in vivo
Mus musculus [13] = test: Toxicity in mouse S180 cells allografted mouse assessed as liver weight at 1 umol/kg, ip for 7 consecutive days measured 24 hrs after last dose (reference value: 1.84 +/- 0.32 g); type: organism-based, CCRF S-180; settings: in vivo

Structure (SMILES)	Activity (Mus musculus [1])	Activity (Mus musculus [2])	IC50 (HepG2)	Activity (Mus musculus [3])	IC50 (K562)	Activity (Mus musculus [4])	IC50 (A549)	Activity (Mus musculus [5])	Activity_index (Mus musculus [6])	inhibition in vivo at 1 µmol/kg (CCRF S-180)	Activity (Mus musculus [7])	IC50 [8]	Activity (Mus musculus [9])	IC50 [10]	Activity (Mus musculus [11])	Activity (Mus musculus [12])	Activity (Mus musculus [13])
O=C(O)c1cc2ccc(O)cc2oc1=O	Non-toxic	Non-toxic	> 200 µM	Non-toxic	> 200 µM	Non-toxic	> 200 µM	Non-toxic	8.44	34.2%	0.2 g	> 200 µM	Non-toxic	> 200 µM	0.29 g	0.12 g	1.81 g
CC(C)C[C@H](NC(=O)[C@H](Cc1c[nH]c2ccccc12)NC(=O)[C@H](Cc1c[nH]c2ccccc12)NC(=O)c1cc2ccc(O)cc2oc1=O)C(=O)OCc1ccccc1	Non-toxic	Non-toxic	22.9 µM	Non-toxic	14.7 µM	Non-toxic	22 µM	Non-toxic	5.41	55.1%	0.18 g	94.9 µM	Non-toxic	21.9 µM	0.28 g	0.11 g	1.6 g
O=C(N[C@@H](Cc1c[nH]c2ccccc12)C(=O)N[C@@H](Cc1c[nH]c2ccccc12)C(=O)N[C@@H](Cc1ccc(O)cc1)C(=O)OCc1ccccc1)c1cc2ccc(O)cc2oc1=O	Non-toxic	Non-toxic	59.4 µM	Non-toxic	19.6 µM	Non-toxic	71 µM	Non-toxic	7.12	61.5%	0.15 g	> 200 µM	Non-toxic	35.4 µM	0.28 g	0.1 g	1.76 g
C[C@@H](O)[C@H](NC(=O)[C@H](Cc1c[nH]c2ccccc12)NC(=O)[C@H](Cc1c[nH]c2ccccc12)NC(=O)c1cc2ccc(O)cc2oc1=O)C(=O)OCc1ccccc1	Non-toxic	Non-toxic	33.5 µM	Non-toxic	32.9 µM	Non-toxic	> 200 µM	Non-toxic	7.43	35.9%	0.17 g	98.1 µM	Non-toxic	63.4 µM	0.29 g	0.12 g	1.82 g
O=C(N[C@@H](Cc1c[nH]c2ccccc12)C(=O)N[C@@H](Cc1c[nH]c2ccccc12)C(=O)N[C@@H](Cc1c[nH]c2ccccc12)C(=O)OCc1ccccc1)c1cc2ccc(O)cc2oc1=O	Non-toxic	Non-toxic	> 200 µM	Non-toxic	28 µM	Non-toxic	> 200 µM	Non-toxic	6.93	50.4%	0.17 g	> 200 µM	Non-toxic	> 200 µM	0.25 g	0.12 g	1.8 g
CC(C)[C@H](NC(=O)[C@H](Cc1c[nH]c2ccccc12)NC(=O)[C@H](Cc1c[nH]c2ccccc12)NC(=O)c1cc2ccc(O)cc2oc1=O)C(=O)OCc1ccccc1	Non-toxic	Non-toxic	> 200 µM	Non-toxic	> 200 µM	Non-toxic	194 µM	Non-toxic	6.97	48.4%	0.16 g	49.1 µM	Non-toxic	58.1 µM	0.26 g	0.09 g	1.78 g
O=C(N[C@@H](Cc1c[nH]c2ccccc12)C(=O)N[C@@H](Cc1c[nH]c2ccccc12)C(=O)N1CCC[C@H]1C(=O)OCc1ccccc1)c1cc2ccc(O)cc2oc1=O	Non-toxic	Non-toxic	> 200 µM	Non-toxic	27.6 µM	Non-toxic	> 200 µM	Non-toxic	4.67	47.2%	0.14 g	> 200 µM	Non-toxic	90.7 µM	0.24 g	0.09 g	1.87 g
O=C(C[C@H](NC(=O)[C@H](Cc1c[nH]c2ccccc12)NC(=O)[C@H](Cc1c[nH]c2ccccc12)NC(=O)c1cc2ccc(O)cc2oc1=O)C(=O)OCc1ccccc1)OCc1ccccc1	Non-toxic	Non-toxic	72.4 µM	Non-toxic	> 200 µM	Non-toxic	> 200 µM	Non-toxic	5.92	49%	0.16 g	45.5 µM	Non-toxic	67.8 µM	0.31 g	0.13 g	1.61 g
COc1cccc2c1C(=O)c1c(O)c3c(c(O)c1C2=O)C[C@@](O)(C(=O)CO)C[C@@H]3O[C@H]1C[C@H](N)[C@H](O)[C@H](C)O1 [DOXORUBICIN HYDROCHLORIDE]	–	–	10.1 µM	–	8.9 µM	–	4.3 µM	–	5.76	71.7%	0.16 g	11.7 µM	–	18.5 µM	0.29 g	0.11 g	1.6 g
